Legend:
[1] = target: Mast/stem cell growth factor receptor Kit (Homo sapiens, UniProt P10721); assay: Inhibition of cKIT (unknown origin)
[2] = AUC in mouse at 10 mg/kg, po; format: ADME, organism-based; conditions: in vivo
[3] = target: T1, Tyrosine-protein kinase TXK (Homo sapiens, UniProt P42681); assay: Inhibition of TXK (unknown origin)
T1 sequence (P42681 whole entry): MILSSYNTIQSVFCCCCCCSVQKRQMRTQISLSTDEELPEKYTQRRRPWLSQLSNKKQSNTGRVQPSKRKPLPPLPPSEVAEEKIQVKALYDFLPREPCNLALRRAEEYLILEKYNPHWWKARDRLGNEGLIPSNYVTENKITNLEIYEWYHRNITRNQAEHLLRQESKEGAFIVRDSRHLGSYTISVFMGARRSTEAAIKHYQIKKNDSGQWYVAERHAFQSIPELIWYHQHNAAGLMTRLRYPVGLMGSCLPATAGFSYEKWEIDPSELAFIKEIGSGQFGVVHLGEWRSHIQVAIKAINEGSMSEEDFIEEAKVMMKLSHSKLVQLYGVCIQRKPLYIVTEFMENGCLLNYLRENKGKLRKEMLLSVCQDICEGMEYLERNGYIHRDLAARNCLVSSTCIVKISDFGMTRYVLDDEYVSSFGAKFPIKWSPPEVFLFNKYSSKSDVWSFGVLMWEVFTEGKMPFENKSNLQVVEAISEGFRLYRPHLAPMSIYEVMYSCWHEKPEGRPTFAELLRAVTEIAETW

[4] = target: Tyrosine-protein kinase Lyn (Homo sapiens, UniProt P07948); assay: Inhibition of LYNa (unknown origin)
Chain of Tyrosine-protein kinase Lyn (P07948 whole entry): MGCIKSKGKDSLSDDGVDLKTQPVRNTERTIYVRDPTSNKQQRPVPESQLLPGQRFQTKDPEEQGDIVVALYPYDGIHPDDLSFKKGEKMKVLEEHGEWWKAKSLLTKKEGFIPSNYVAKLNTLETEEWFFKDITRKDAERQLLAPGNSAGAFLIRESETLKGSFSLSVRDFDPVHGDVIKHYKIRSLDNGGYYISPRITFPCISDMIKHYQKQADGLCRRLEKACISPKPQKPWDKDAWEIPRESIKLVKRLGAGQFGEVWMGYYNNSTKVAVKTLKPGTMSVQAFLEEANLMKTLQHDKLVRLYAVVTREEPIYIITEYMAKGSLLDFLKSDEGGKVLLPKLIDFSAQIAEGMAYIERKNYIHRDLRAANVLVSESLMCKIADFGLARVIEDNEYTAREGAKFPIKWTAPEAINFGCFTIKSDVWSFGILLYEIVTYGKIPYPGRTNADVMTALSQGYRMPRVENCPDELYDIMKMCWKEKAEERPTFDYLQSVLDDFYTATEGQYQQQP

[5] = target: T2, Tyrosine-protein kinase ITK/TSK (Homo sapiens, UniProt Q08881); assay: Inhibition of ITK (unknown origin)
T2 sequence (Q08881 whole entry): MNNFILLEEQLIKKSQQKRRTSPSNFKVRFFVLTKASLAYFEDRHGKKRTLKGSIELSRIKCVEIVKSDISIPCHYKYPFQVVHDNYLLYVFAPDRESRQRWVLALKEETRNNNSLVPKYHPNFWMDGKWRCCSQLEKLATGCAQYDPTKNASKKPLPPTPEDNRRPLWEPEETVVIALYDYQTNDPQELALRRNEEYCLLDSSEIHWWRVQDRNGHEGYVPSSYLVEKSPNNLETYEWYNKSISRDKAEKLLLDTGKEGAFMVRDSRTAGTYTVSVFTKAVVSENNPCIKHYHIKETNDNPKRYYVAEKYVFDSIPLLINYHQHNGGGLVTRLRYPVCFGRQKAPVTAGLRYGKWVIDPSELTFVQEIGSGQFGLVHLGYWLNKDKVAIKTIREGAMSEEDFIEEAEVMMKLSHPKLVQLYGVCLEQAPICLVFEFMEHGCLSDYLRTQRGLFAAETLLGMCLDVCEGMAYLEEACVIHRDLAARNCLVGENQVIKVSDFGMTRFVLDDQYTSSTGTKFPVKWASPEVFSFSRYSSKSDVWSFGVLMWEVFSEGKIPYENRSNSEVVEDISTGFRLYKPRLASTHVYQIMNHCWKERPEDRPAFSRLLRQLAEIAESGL

[6] = target: T3, Tyrosine-protein kinase Tec (Homo sapiens, UniProt P42680); assay: Inhibition of TEC (unknown origin)
T3 sequence (P42680 whole entry): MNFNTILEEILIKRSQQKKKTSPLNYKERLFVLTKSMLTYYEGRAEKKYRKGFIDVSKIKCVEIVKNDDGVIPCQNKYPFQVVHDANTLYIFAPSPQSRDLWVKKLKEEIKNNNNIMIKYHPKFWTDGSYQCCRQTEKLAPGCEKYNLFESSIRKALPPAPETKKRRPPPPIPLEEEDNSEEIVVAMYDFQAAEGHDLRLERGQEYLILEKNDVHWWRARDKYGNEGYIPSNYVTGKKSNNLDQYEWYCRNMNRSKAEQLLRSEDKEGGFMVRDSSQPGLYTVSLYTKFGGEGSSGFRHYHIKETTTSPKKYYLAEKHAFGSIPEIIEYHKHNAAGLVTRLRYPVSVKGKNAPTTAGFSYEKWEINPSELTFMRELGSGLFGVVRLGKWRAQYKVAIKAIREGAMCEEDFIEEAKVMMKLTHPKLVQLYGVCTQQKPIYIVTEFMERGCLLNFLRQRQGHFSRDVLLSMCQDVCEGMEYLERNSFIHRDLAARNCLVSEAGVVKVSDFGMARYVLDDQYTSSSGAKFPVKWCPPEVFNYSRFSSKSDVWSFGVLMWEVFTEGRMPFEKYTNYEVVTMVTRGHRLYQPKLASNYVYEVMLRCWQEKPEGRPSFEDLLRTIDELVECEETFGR

[7] = target: Non-receptor tyrosine-protein kinase TYK2 (Homo sapiens, UniProt P29597); assay: Inhibition of TYK2 (unknown origin)
Chain of Non-receptor tyrosine-protein kinase TYK2 (P29597 whole entry): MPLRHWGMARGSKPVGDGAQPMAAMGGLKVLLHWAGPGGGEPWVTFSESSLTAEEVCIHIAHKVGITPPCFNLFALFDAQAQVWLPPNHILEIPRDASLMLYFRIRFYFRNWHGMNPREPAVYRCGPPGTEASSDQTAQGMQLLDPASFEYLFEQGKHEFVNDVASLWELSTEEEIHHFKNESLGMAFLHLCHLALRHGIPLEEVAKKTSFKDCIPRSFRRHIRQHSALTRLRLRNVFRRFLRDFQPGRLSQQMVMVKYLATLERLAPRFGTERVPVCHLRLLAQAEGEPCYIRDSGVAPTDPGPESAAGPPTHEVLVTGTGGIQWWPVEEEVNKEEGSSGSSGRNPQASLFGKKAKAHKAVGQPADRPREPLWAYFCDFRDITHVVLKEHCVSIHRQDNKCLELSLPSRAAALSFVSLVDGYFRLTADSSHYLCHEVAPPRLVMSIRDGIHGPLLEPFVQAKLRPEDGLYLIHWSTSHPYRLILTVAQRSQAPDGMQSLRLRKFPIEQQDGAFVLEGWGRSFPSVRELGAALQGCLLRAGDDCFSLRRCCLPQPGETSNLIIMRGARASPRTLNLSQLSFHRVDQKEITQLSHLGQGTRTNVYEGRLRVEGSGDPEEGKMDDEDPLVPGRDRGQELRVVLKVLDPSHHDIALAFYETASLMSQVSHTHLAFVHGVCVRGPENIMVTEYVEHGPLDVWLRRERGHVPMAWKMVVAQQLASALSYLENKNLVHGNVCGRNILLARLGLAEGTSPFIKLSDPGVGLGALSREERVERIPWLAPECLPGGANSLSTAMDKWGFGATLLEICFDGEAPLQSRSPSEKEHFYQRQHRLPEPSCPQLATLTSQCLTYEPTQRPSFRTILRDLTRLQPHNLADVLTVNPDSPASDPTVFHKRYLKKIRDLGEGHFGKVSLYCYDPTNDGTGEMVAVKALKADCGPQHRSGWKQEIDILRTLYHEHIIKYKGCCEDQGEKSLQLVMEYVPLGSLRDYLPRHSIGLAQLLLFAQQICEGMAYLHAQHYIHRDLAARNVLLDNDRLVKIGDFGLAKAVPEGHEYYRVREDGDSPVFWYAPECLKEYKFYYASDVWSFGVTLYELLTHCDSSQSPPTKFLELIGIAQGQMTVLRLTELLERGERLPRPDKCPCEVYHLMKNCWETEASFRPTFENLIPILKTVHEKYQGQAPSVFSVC

[8] = target: Cyclin-dependent kinase 2 (Homo sapiens, UniProt P24941); assay: Inhibition of CDK2 (unknown origin)
[9] = target: T4, Cytoplasmic tyrosine-protein kinase BMX (Homo sapiens, UniProt P51813); assay: Inhibition of BMX (unknown origin)
T4 sequence (P51813 whole entry): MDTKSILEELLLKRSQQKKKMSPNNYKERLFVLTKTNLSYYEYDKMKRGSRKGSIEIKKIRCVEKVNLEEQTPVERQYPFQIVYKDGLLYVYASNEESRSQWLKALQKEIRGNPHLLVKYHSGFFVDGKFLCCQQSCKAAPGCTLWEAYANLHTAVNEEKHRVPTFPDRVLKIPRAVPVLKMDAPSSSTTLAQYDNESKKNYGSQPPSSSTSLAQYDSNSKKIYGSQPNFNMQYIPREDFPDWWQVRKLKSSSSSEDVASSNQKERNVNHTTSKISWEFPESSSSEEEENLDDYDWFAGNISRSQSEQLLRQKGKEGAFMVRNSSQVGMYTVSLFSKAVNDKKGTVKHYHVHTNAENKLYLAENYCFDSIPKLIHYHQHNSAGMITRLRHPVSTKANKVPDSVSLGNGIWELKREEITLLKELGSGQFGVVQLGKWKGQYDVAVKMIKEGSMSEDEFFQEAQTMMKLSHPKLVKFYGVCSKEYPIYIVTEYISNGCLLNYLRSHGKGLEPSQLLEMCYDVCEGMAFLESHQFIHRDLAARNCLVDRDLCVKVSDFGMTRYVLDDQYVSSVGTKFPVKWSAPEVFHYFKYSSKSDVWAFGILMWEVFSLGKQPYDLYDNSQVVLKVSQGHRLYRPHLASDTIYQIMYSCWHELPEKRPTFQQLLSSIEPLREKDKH

Aurora kinase A = target: T5, Aurora kinase A (Homo sapiens, UniProt O14965); assay: Inhibition of Aurora-A (unknown origin)
T5 sequence (O14965 whole entry): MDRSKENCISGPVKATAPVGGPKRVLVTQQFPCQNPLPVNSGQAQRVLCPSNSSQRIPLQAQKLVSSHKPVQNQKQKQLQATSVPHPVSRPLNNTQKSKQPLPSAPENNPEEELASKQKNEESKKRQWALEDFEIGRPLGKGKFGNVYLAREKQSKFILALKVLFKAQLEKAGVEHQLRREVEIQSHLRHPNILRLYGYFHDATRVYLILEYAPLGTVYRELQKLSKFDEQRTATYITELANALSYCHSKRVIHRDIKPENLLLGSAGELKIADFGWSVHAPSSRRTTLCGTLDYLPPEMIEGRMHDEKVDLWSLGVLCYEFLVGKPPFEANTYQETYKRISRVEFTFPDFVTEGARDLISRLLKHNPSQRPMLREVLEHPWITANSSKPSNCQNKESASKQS

[10] = target: Tyrosine-protein kinase BTK (Homo sapiens, UniProt Q06187); assay: Inhibition of human recombinant BTK
Chain of Tyrosine-protein kinase BTK (Q06187 whole entry): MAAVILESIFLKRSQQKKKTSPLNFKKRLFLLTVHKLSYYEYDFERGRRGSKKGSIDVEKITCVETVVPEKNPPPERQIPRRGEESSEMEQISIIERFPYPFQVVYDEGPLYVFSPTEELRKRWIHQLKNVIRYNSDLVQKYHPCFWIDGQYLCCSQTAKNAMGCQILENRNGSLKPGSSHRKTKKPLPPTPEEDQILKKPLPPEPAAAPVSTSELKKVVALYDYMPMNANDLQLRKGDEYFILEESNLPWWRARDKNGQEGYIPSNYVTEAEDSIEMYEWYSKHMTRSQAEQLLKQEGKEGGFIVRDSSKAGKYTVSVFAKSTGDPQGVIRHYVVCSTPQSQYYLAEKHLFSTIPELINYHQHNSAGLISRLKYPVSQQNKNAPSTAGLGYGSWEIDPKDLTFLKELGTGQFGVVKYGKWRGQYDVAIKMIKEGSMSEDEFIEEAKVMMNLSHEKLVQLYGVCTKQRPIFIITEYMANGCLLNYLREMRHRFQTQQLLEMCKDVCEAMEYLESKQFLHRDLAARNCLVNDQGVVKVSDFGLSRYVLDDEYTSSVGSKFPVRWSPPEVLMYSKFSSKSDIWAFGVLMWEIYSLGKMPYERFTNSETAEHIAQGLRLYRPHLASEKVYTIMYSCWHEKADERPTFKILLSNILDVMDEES

[11] = target: Tyrosine-protein kinase Lck (Homo sapiens, UniProt P06239); assay: Inhibition of LCK (unknown origin)
Chain of Tyrosine-protein kinase Lck (P06239 whole entry): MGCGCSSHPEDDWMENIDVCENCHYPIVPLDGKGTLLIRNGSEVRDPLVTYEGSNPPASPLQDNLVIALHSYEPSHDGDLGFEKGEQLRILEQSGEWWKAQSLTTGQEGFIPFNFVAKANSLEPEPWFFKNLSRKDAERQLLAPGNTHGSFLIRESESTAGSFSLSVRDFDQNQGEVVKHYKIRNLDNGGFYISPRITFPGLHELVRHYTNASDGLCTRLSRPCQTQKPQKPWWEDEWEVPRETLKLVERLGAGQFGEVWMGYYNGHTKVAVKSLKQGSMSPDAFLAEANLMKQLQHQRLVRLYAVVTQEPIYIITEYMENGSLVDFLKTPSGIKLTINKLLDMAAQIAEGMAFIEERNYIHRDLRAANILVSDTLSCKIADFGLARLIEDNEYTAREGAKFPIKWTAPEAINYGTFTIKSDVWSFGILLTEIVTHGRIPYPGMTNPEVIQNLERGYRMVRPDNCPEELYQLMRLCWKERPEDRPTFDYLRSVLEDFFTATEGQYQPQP

[12] = target: Tyrosine-protein kinase JAK2 (Homo sapiens, UniProt O60674); assay: Inhibition of JAK2 (unknown origin)
Chain of Tyrosine-protein kinase JAK2 (O60674 whole entry): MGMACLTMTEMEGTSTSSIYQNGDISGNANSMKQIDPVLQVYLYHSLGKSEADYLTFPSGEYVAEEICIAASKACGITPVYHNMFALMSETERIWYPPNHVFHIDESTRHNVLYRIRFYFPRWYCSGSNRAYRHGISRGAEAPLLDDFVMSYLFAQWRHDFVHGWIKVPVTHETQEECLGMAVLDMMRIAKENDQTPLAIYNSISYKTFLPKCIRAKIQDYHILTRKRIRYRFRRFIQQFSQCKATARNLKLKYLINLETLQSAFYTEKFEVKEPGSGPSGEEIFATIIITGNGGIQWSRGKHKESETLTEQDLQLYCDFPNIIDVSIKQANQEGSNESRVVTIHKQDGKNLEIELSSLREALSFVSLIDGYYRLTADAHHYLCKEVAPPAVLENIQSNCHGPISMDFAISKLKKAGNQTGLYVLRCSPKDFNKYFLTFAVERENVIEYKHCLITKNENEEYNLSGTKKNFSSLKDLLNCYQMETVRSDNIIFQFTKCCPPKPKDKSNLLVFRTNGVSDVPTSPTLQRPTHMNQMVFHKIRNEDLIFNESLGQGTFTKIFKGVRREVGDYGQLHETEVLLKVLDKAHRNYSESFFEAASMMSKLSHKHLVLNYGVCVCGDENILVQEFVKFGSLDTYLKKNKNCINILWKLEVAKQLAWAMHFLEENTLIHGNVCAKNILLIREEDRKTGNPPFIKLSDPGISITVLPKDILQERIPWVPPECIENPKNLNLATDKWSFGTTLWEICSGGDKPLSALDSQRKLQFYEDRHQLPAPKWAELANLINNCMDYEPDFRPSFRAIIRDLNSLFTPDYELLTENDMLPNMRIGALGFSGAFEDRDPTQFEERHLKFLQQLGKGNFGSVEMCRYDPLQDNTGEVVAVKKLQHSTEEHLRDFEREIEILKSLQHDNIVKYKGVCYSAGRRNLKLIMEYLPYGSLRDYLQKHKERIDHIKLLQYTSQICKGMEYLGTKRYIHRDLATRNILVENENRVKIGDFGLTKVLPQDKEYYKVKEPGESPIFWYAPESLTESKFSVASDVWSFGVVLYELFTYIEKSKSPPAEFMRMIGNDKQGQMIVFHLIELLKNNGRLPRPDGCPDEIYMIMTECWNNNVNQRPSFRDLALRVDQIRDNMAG

[13] = Drugrecovery in mouse liver microsomes after 10 mins; format: ADME
Outline: (§1)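 Test compound at 0.5 μM was incubated with human, rat or mouse liver microsomes for 10 minutes at 37 °C. The readout was the percentage of unchanged compound recovered after incubation.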

[14] = Drugrecovery in rat liver microsomes after 10 mins; format: ADME; outline: as §1
[15] = Drugrecovery in human liver microsomes after 10 mins; format: ADME; outline: as §1

Chain of Mast/stem cell growth factor receptor Kit (P10721 whole entry): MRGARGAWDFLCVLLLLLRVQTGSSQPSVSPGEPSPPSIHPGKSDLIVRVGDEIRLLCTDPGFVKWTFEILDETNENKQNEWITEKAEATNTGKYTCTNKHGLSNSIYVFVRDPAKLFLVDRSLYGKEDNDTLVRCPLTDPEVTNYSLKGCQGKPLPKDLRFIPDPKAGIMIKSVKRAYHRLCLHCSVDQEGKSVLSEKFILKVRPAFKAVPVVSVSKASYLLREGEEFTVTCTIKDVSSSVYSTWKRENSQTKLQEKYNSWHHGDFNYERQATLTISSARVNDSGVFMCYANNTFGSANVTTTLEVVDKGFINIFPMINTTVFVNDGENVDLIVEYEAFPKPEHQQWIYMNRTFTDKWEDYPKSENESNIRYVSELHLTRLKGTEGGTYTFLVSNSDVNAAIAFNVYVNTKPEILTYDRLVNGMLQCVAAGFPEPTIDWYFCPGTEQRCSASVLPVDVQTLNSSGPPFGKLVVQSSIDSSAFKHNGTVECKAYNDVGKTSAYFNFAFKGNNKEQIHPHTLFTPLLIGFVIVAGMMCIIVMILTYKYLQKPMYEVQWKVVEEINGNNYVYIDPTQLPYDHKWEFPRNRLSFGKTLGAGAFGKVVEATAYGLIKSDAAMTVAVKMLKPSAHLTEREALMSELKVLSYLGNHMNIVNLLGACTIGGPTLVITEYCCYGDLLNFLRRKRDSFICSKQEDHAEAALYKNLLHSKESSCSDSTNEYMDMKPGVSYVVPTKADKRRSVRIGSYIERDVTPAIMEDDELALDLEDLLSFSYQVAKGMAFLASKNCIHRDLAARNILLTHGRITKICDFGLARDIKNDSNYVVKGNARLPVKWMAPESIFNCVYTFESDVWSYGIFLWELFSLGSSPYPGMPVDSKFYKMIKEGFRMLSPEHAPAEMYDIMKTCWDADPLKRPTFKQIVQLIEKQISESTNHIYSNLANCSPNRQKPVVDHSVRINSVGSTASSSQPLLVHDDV

IC50 [1] [nM]	AUC [2] [µM·h]	IC50 [3] [nM]	IC50 [4] [nM]	IC50 [5] [nM]	IC50 [6] [nM]	IC50 [7] [nM]	IC50 [8] [nM]	IC50 [9] [nM]	IC50 (Aurora kinase A) [nM]	IC50 [10] [nM]	IC50 [11] [nM]	IC50 [12] [nM]	remaining at 10 min [13] [%]	remaining at 10 min [14] [%]	remaining at 10 min [15] [%]	Compound
41	25.6	119	68	39	116	753	610	119	444	15	81	–	–	–	–	CN1CCN(C(=O)c2ccc3c(c2)[nH]c2c(C(N)=O)ccc(-c4ccccc4F)c23)CC1
471	–	172	204	55	162	> 2000	2700	193	> 2000	–	108	212	–	–	–	CC(=O)Nc1cccc(-c2ccc(C(N)=O)c3[nH]c4cc(C(=O)N5CCN(C)CC5)ccc4c23)c1C
1050	–	95	824	115	41	14300	> 50000	109	493	3	569	–	–	–	–	CN1CCN(C(=O)c2ccc3c(c2)[nH]c2c(C(N)=O)ccc(-c4cccc(NC(=O)c5ccc(N(C)C)cc5)c4F)c23)CC1
–	–	–	–	–	–	–	–	–	–	–	–	–	< 3	< 3	< 3	CC(C)(C)c1ccc(C(=O)N[C@@H]2CCCN(c3ccc(C(N)=O)c(Nc4ccc(C(=O)N5CCOCC5)cc4)n3)C2)cc1

— ChEMBL document CHEMBL3621099, “Design and synthesis of carbazole carboxamides as promising inhibitors of Bruton's tyrosine kinase (BTK) and Janus kinase 2 (JAK2)” (Bioorg Med Chem Lett, 2015)
